In publication PMC9089800 (RSC Advances, 2018):
Like-named read-outs stand apart in the source and are kept apart here.

How the values were obtained:
MCF7 = assay: MTT growth inhibition / cytotoxicity assay, MCF7; format: cell-based, human
MDA-MB-231 = assay: MTT growth inhibition / cytotoxicity assay, MDA-MB-231; format: cell-based, human
MCF7 cells [1] = assay: Cell cycle analysis by FACS; format: cell-based, human; settings: MCF7, 24 h; 30 μM of 9, 20 μM of 10
Procedure, shortened: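 Cells seeded a day before; treated 24 h with test compound or DMSO vehicle (final DMSO <0.02%). Cells trypsinised, pelleted at 4 °C, fixed overnight at 4 °C in chilled 95% ethanol, and PBS-washed. Stained with propidium iodide plus RNase in PBS/2 mM MgCl2 for 20 min at 37 °C, then acquired by flow cytometry. Three repeats; mean sub-G1 population plotted.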

MCF10A = assay: cells; format: cell-based; settings: 48 h; for IC50: Homo sapiens, MCF-10A, read-out: IC50 in μM MCF10A
MCF7 cells [2] = assay: DNA fragmentation assay; format: cell-based, human; settings: MCF7, 24 h; 30 μM of 9, 20 μM of 10
MCF7 cells [3] = assay: Immunostaining; format: cell-based, human; settings: IC50 concentration, 12 hours
Procedure, shortened: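 Cells grown overnight as a monolayer on coverslips, then exposed to test compound for 12 h. Fixed in 3.7% formaldehyde for 20 min at room temperature in the dark. Permeabilised with 0.5% Tween-20 for 30 min, then blocked with 3% BSA. Stained 1 h with anti-α-tubulin, then 1 h with Alexa Fluor 594 secondary. DNA counterstained with Hoechst; mounted in DABCO/glycerol.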

caspase 9 = assay: Western blot for apoptotic pathway; format: cell-based, human; settings: MCF7, 24 h; 30 μM of 9, 20 μM of 10
Procedure, shortened: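 MCF7 cells exposed 24 h to DMSO vehicle or test compound. Lysed 20 min on ice in Tris pH 7.4/EDTA/NaCl/NaF/orthovanadate/0.5% Triton X-100, then cleared at 16000 × g at 4 °C. Protein quantified by Bradford; samples boiled in Laemmli buffer. SDS-PAGE, PVDF transfer, 3% milk/TBST block. Anti-caspase 9 overnight at 4 °C; HRP secondary; chemiluminescent detection.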

[4] = Homo sapiens, MCF7, 48 h, read-out: IC50 in μM MCF7, MTT, 48 h, 0–100 μM
[5] = read-out: IC50 in μM MCF7, MTT, 48 h, 0–100 μM

SMILES	IC50 (MCF7; [4])	IC50 in μM MCF7 (MCF7; MTT, 48 h, 0–100 μM)	IC50 in μM MDA-MB-231 (MDA-MB-231; 48 h, 0–100 μM)	apoptotic (sub-G1) population (MCF7 cells [1])	IC50 (MCF10A)	cytotoxic effect on normal breast epithelial MCF10A cells (in words) (MCF10A; MTT)	fragmentation of genomic DNA (ladder on agarose gel) (MCF7 cells [2])	IC50 (MCF7; [5])	DNA fragmentation by Hoechst staining, tubulin morphology (MCF7 cells [3])	apoptotic pathway (caspase 9 immunoblot) (caspase 9)	IC50 (MDA-MB-231; read-out: IC50 in μM MDA-MB-231, 48 h, 0–100 μM)
C=C1[C@@H]2[C@H]3OC(=O)C(=C)[C@@H]3CCC(=C)[C@@H]2C[C@@H]1O [Compound 2, Zaluzanin C]	> 100 µM	inactive	inactive								
C=C1[C@@H]2[C@H]3OC(=O)[C@@H](CN[C@H](C)c4cccc5ccccc45)[C@@H]3CCC(=C)[C@@H]2C[C@@H]1OC(C)=O [Compound 9, (3R,3aS,6aR,8S,9aR,9bS)-6,9-Dimethylene-3-((((R)-1-(naphthalen-1-yl)ethyl)amino)methyl)-2-oxododecahydroazuleno[4,5-b]furan-8-yl acetate]	< 50 µM			significantly increased the apoptotic populations	42 ± 4.1 µM	potent cytotoxic effect	substantial fragmented DNA ladder	30 ± 0.7 µM	fragmented DNA	cleavage of caspase 9	
C=C1[C@@H]2[C@H]3OC(=O)[C@@H](CN4CCC(O)CC4)[C@@H]3CCC(=C)[C@@H]2C[C@@H]1O [Compound 14, (3R,3aS,6aR,8S,9aR,9bS)-8-Hydroxy-3-((4-hydroxypiperidin-1-yl)methyl)-6,9-di-methylenedecahydroazuleno[4,5-b]furan-2(3H)-one]	< 50 µM			induced apoptosis to a lesser extent	> 50 µM			40 ± 2.16 µM			25 ± 2.3 µM
